Published values of several laboratories.
Each line is one published result; the experiments were not run side by side.
MAOB: Amine oxidase [flavin-containing] B (MAOB, Homo sapiens, UniProt P27338)
HCK: Tyrosine-protein kinase HCK (HCK, Homo sapiens, UniProt P08631)

| SMILES | target | test | setting | measurement | value |
| --- | --- | --- | --- | --- | --- |
| C#CCN[C@@H]1CCc2ccccc21 | MAOB | enzyme activity, inhibitor | 1 µM | inhibition | 87.2% |
| CCCCC(=O)Nc1ccc(-c2ccc3ncn(CCC)c(=O)c3c2)cn1 | HCK | binding, competition with immobilised ligand | 0.5 µM | remaining binding | 98% |
| O=C(Nc1cc(Cl)cc(Cl)c1)c1ccc2c(c1)C(=O)NC2=O | MAOB | enzyme activity, inhibitor | 1 µM | inhibition | 89.3% |
| COc1ccc2oc(-c3ccc4nc(N)oc4c3)c/c(=N\c3ccccc3NC(=O)CCN)c2c1 | HCK | binding | 1 µM | remaining binding | 108% |
| O=C(Nc1ccc(F)c(Br)c1)c1ccc2c(c1)C(=O)NC2=O | MAOB | enzyme activity, inhibitor | 1 µM | inhibition | 97.3% |
| NC/C(=C\F)COc1cccc(Cn2c(=S)[nH]c(=O)c3[nH]cnc32)c1 | Beta-1 adrenergic receptor (ADRB1, Homo sapiens, UniProt P08588) | ligand displacement, radioligand | 10 µM | inhibition | < 50% |
| Cc1cc(F)cc2c(CCC(=O)N[C@@H]3C(=O)NC[C@H]3O)c(-c3ccc(F)cc3)[nH]c12 | Histamine H1 receptor (HRH1, Homo sapiens, UniProt P35367) | cell-free assay | 10 µM | inhibition | 17% |
| C1=C/COCc2cc(ccc2OCCN2CCCC2)Nc2nccc(n2)-c2cccc(c2)COC/1 | Ribosomal protein S6 kinase alpha-6, N-terminal kinase domain (RPS6KA6, Homo sapiens, UniProt Q9UK32) | cell-free assay | 0.1 µM | remaining signal | 78% |
| Cc1cc(S(=O)(=O)N[C@H]2CC[C@H](CN3CCN(c4ccc(C5CCC(=O)NC5=O)cc4F)CC3)CC2)ccc1Nc1ncc(C(F)(F)F)c(N2CCC[C@](C)(O)C2)n1 (stereo partly shown) | NUAK family SNF1-like kinase 2 (NUAK2, Homo sapiens, UniProt Q9H093) | binding, competition with immobilised ligand | 1 µM | remaining binding | 26% |
| CC(=O)ON=C1C=CC(=C(C#N)c2ccccc2)C=C1 | Receptor-interacting serine/threonine-protein kinase 3 (RIPK3, Homo sapiens, UniProt Q9Y572) | enzyme activity, inhibitor, ADP detection | 20 µM | activity vs control | 110% |
| O=C(Nc1ccc(Cl)c(F)c1)c1ccc2c(c1)C(=O)NC2=O | MAOB | enzyme activity, inhibitor | 1 µM | inhibition | 87% |
| C#Cc1cc(-c2cc(Nc3nc(N[C@@H](C)c4ccc(F)cn4)ncc3Cl)n[nH]2)ccc1C=O | Serine/threonine-protein kinase N1 (PKN1, Homo sapiens, UniProt Q16512) | enzyme activity, inhibitor | 0.2 µM | inhibition | 38.5% |
| Nc1ncnc2c1ncn2[C@@H]1O[C@H](COP(=O)(O)OP(=O)(O)OP(=O)(O)O)[C@@H](O)[C@H]1O | GUK1 (Homo sapiens, UniProt Q16774) | enzyme activity, substrate | – | Km | 102 µM |
